The text below walks through data of ChEMBL document CHEMBL4316635, “Synthesis, Structure Revision, and Cytotoxicity of Nocarbenzoxazole G” (J Nat Prod, 2019).

One test deals with HepG2. Kind of test: Cytotoxicity in human HepG2 cells assessed as reduction in cell viability incubated for 48 hrs by CCK8 assay. It is filed as functional, cell-based. The following applies: HepG2, 48 h. The procedure, abridged:
(§1)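 Exponentially growing cells, routinely kept in DMEM or RPMI1640 (line-dependent) with 10% FBS, penicillin/streptomycin at 37 °C and 5% CO₂, were seeded at 1.0 × 10⁴ cells/well in triplicate. The next day they were treated at 1.25–20 μM for 48 h. CCK-8 reagent was then added for 1 h and absorbance read at 450 nm. Controls received medium with 0.5% (v/v) DMSO.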
Background: Tetrazolium assays rely on reduction of a dye to a coloured formazan, in cell work by metabolically active cells.

For the next test, the system named is MDA-MB-231. As to the kind of experiment: Cytotoxicity in human MDA-MB-231 cells assessed as reduction in cell viability incubated for 48 hrs by CCK8 assay. The following applies: MDA-MB-231, 48 h. It is filed as functional, cell-based. The procedure, abridged: as §1
The subject of the next test is MCF7. Kind of test: Cytotoxicity in human MCF7 cells assessed as reduction in cell viability incubated for 48 hrs by CCK8 assay. The following applies: MCF7, 48 h. It is filed as functional, cell-based. In a few lines:
as §1

The subject of a further test is T98G. As to the kind of experiment: Cytotoxicity in human T98G cells assessed as reduction in cell viability incubated for 48 hrs by CCK8 assay. It is filed as cell-based. The procedure, abridged: as §1
Another test has as its system Hep 3B2. As to the kind of experiment: Cytotoxicity in human Hep3B cells assessed as reduction in cell viability incubated for 48 hrs by CCK8 assay. It is filed as functional, cell-based. In a few lines:
as §1

The next test relates to HeLa. As to the kind of experiment: Cytotoxicity in human HeLa cells assessed as reduction in cell viability incubated for 48 hrs by CCK8 assay. It is filed as functional, cell-based. In a few lines: as §1

Bounds are passed on as bounds.

For orientation: IC50 means the concentration that inhibits the measured activity by half. As to `OCc1ccc2oc(-c3ccc(O)cc3)nc2c1`, the 50% inhibitory concentration (IC50) with HepG2 is more than 20 µM; in the test with MDA-MB-231 it was more than 20 µM; with MCF7, more than 20 µM; with T98G, more than 20 µM; in the test with Hep 3B2, more than 20 µM; in the test on HeLa, 4.7 µM.
`COc1cc(-c2nc3cc(CO)ccc3o2)ccc1O`: the half-maximal inhibitory concentration (IC50) with HepG2 is more than 20 µM; in the test with MDA-MB-231, more than 20 µM; in the test on MCF7, more than 20 µM; in the test with T98G, more than 20 µM; in the test on Hep 3B2, more than 20 µM; in the test with HeLa, 5.7 µM.
As for `OCc1ccc2oc(-c3ccc4[nH]ccc4c3)nc2c1`, the half-inhibitory concentration (IC50) is more than 20 µM in the test with HepG2; more than 20 µM with MDA-MB-231; more than 20 µM in the test with MCF7; more than 20 µM in the test with T98G; more than 20 µM in the test with Hep 3B2; 8.9 µM in the test with HeLa.
On to `OCc1ccc2oc(-c3ccc4cc(O)ccc4c3)nc2c1`, for which the IC50 in the test with HepG2 is more than 20 µM; in the test with MDA-MB-231, more than 20 µM; in the test on MCF7, more than 20 µM; with T98G, more than 20 µM; in the test with Hep 3B2, more than 20 µM; in the test with HeLa it was 0.56 µM.
For the molecule `OCc1ccc2oc(-c3ccc(Cl)cc3)nc2c1`, the IC50 in the test with HepG2 was more than 20 µM; in the test on MDA-MB-231, more than 20 µM; in the test with MCF7, more than 20 µM; in the test on T98G, more than 20 µM; in the test with Hep 3B2, more than 20 µM; in the test with HeLa it was 16 µM.
Consider `Cc1cc(-c2nc3cc(CO)ccc3o2)cc(C)c1N`, for which the IC50 in the test with HepG2 was more than 20 µM; in the test with MDA-MB-231, more than 20 µM; with MCF7, more than 20 µM; with T98G, more than 20 µM; in the test with Hep 3B2, more than 20 µM; in the test with HeLa, 19 µM.
Turning to `COc1cc(O)ccc1-c1nc2cc(CO)ccc2o1`, the IC50 in the test with HepG2 is more than 20 µM; in the test on MDA-MB-231, more than 20 µM; in the test on MCF7, more than 20 µM; in the test on T98G, more than 20 µM; in the test with Hep 3B2, more than 20 µM; with HeLa it was 2.9 µM.
In the case of `OCc1ccc2oc(-c3ccc(O)c(Cl)c3)nc2c1`, the half-inhibitory concentration (IC50) was more than 20 µM in the test with HepG2; more than 20 µM with MDA-MB-231; more than 20 µM in the test on MCF7; more than 20 µM in the test with T98G; more than 20 µM in the test with Hep 3B2; 11 µM with HeLa.
